Experimental data published in ChEMBL document CHEMBL4024804 (J Med Chem, 2018).
Calls of active or inactive are those of the source. The calls are words filed in the database; no cut-off is given here.

Assays:
A-375 [1] = assay: Cytotoxicity against human A375 cells after 72 hrs by MTS assay; assay type: functional, cell-based; conditions: A-375, 72 h
In short: (§1)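 Melanoma cells grown in DMEM with 10% FBS and seeded at 1800–3500 cells per well, then incubated overnight. Cells treated for 72 h with 10 concentrations from 0.03 nM to 1 μM, with DMSO vehicle, in four replicates. MTS added for at least 1 h at 37 °C and absorbance read at 490 nm. IC50 obtained by nonlinear regression.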

M14 = assay: Cytotoxicity against human M14 cells after 72 hrs by MTS assay; assay type: functional, cell-based; conditions: M14, 72 h; in short: as §1
RPMI-7951 [2] = assay: Cytotoxicity against human RPMI7951 cells after 72 hrs by MTS assay; assay type: functional, cell-based; conditions: RPMI-7951, 72 h; in short: as §1
Liver = assay: Half life in human liver microsomes by UPLC-MS analysis; assay type: ADME, microsome
In short: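 Compound at 10 mM in DMSO diluted into human liver microsomes (0.6381 mg/mL protein) in 0.1 M potassium phosphate pH 7.4 with EDTA. NADPH regenerating system added, incubated at 37 °C for 0–4 h in triplicate. Quenched with cold acetonitrile containing warfarin as internal standard, analysed by UPLC–MS SIR. ke from log-linear regression; t1/2 = ln 2/ke.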

Homo sapiens [3] = species: Homo sapiens; assay: Inhibition of tubulin polymerization in human WM164 cells assessed as fragmentation of microtubules at 100 nM after 18 hrs using DAPI by immunofluorescence-based confocal microscopic method; assay type: cell-based
In short: (§2)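 WM164 cells on glass coverslips (125 000 cells/well), incubated overnight, treated 18 h with 100 nM compound or DMSO vehicle. Stained with anti-α-tubulin and Alexa Fluor 647 anti-mouse IgG, mounted in DAPI-containing medium, and imaged by confocal microscopy.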

Homo sapiens [4] = species: Homo sapiens; assay: Inhibition of tubulin polymerization in human WM164 cells assessed as decrease in polymeric tubulin filaments at 100 nM after 18 hrs using DAPI by immunofluorescence-based confocal microscopic method; assay type: cell-based; in short: as §2
Homo sapiens [5] = species: Homo sapiens; assay: Inhibition of tubulin polymerization in human WM164 cells assessed as increase in cytoplasmic soluble tubulin levels at 100 nM after 18 hrs using DAPI by immunofluorescence-based confocal microscopic method; assay type: cell-based; in short: as §2
A-375 [6] = assay: Antimigratory activity in human A375 cells assessed as wound closure at 5 nM after 22 hrs (reference value: 60.7 +/- […]); assay type: functional
RPMI-7951 [7] = assay: Antimigratory activity in human RPMI7951 cells assessed as wound closure at 5 nM after 18 hrs (reference value: 71.8 +/- 1.8%); assay type: functional
A-375 [8] = assay: Antimigratory activity in human A375 cells assessed as wound closure at 25 nM after 22 hrs (reference value: 60.7 +/- […]); assay type: functional
RPMI-7951 [9] = assay: Antimigratory activity in human RPMI7951 cells assessed as wound closure at 25 nM after 18 hrs (reference value: 71.8 +/- 1.8%); assay type: functional
[10] = Acute toxicity in nude mouse administered as qd for 5 days; conditions: in vivo
In short: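 Nude mice, 6–8 weeks old; compound formulated in PEG300 and given as five continuous daily administrations, then monitored for acute toxicity. A single-dose acute MTD was estimated first.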

A-375 [11] = assay: Antitumor activity against human A375 cells xenografted in nude mouse assessed as tumor growth inhibition at 15 mg/kg, ip administered every other day for 2 weeks relative to control; assay type: functional; conditions: A-375, ip, 336 h, read-out: TGI
In short: (§3)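 Nude mice 6–8 weeks old; 2 × 10^6 A375 cells in FBS-free medium with Matrigel injected sc into dorsal flank. At about 100 mm3 mice were randomized, n = 8. Drug in 2:1 PEG300/PBS given ip every other day. Volume measured by caliper three times weekly (a × b2 × 0.5).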

A-375 [12] = assay: Antitumor activity against human A375 cells xenografted in nude mouse assessed as tumor growth inhibition at 30 mg/kg, ip administered every other day for 2 weeks relative to control; assay type: functional; conditions: A-375, ip, 336 h, read-out: TGI; in short: as §3
A-375 [13] = assay: Antitumor activity against human A375 cells xenografted in nude mouse assessed as decrease in tumor weight at 15 mg/kg, ip administered every other day for 2 weeks; assay type: functional, organism-based
In short: (§4)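 Nude mice (6–8 weeks) injected subcutaneously in dorsal flank with 2 × 10^6 A375 cells in Matrigel. At ~100 mm3, randomized (n = 8). Compound given ip every other day in 2:1 PEG300/PBS; vehicle equal parts PEG300/PBS. Tumors weighed at sacrifice; mean ± SEM, ANOVA with Dunnett's test versus vehicle.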

A-375 [14] = assay: Antitumor activity against human A375 cells xenografted in nude mouse assessed as decrease in tumor weight at 30 mg/kg, ip administered every other day for 2 weeks; assay type: functional, organism-based; conditions: 30 mg/kg; in short: as §4
A-375 [15] = assay: Induction of apoptosis in human A375 cells xenografted in nude mouse assessed as increase in cleaved caspase-3 levels at 15 mg/kg, ip administered every other day for 2 weeks by immunohistochemical analysis; assay type: functional, organism-based
In short: (§5)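 Formalin-fixed, paraffin-embedded A375 xenograft tumors from mice dosed ip every other day (2:1 PEG300/PBS). Serial sections immunostained with rabbit anti-cleaved caspase 3 antibody by the ABC-DAB method.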

A-375 [16] = assay: Induction of apoptosis in human A375 cells xenografted in nude mouse assessed as increase in cleaved caspase-3 levels at 30 mg/kg, ip administered every other day for 2 weeks by immunohistochemical analysis; assay type: functional, organism-based; in short: as §5
A-375 [17] = assay: Induction of morphological changes in human A375 cells xenografted in nude mouse assessed as less microvessel density at 15 mg/kg, ip administered every other day for 2 weeks by immunohistochemical analysis; assay type: functional, organism-based
A-375 [18] = assay: Induction of morphological changes in human A375 cells xenografted in nude mouse assessed as less microvessel density at 30 mg/kg, ip administered every other day for 2 weeks by immunohistochemical analysis; assay type: functional, organism-based
PC-3 [19] = assay: Cytotoxicity against human PC3 cells after 72 hrs by MTS assay; assay type: functional, cell-based; conditions: PC-3, 72 h
In short: (§6)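 Cells treated 72 h at 10 concentrations, 0.03 nM–1 μM, n = 4. MTS read at 490 nm; IC50 by nonlinear regression. RI = resistant IC50 / parental IC50.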

[20] = Cytotoxicity against human PC3-TxR cells after 72 hrs by MTS assay; assay type: functional, cell-based; in short: as §6
[21] = Resistance index, ratio of IC50 for human PC3-TxR cells to IC50 for human PC3 cells; assay type: functional
In short: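 Cells were treated 72 h with 10 concentrations from 0.03 nM to 1 μM, four replicates, A490 read. IC50 by nonlinear regression. RI = IC50 resistant / IC50 parental.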

DU-145 = assay: Cytotoxicity against human DU145 cells after 72 hrs by MTS assay; assay type: functional, cell-based; conditions: DU-145, 72 h; in short: as §6
[22] = Cytotoxicity against human DU145-TxR cells after 72 hrs by MTS assay; assay type: functional, cell-based; in short: as §6
[23] = Resistance index, ratio of IC50 for human DU145-TxR cells to IC50 for human DU145 cells; assay type: functional; in short: as §6
[24] = Antitumor activity against human PC3-TxR cells xenografted in nude mouse assessed as tumor growth inhibition at 30 mg/kg, ip administered every other day for 3 weeks; assay type: functional; conditions: 504 h, read-out: TGI
In short: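 Nude mice 6–8 weeks old; 2.5 × 10^6 PC-3/TxR cells with Matrigel injected sc into dorsal flank. […] At about 100 mm3 mice were randomized, n = 7. Drug in 2:1 PEG300/PBS given ip every other day. Caliper volume a × b2 × 0.5. TGI computed from start and end mean volumes relative to the vehicle group.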

RPMI-7951 [25] = assay: Antimigratory activity in human RPMI7951 cells after 18 hrs by wound healing assay; assay type: functional, cell-based
In short: (§7)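 A375 and RPMI7951 monolayers seeded overnight (200 000 cells/well, triplicate), scratched with a pipet tip, washed, then given medium with 5 or 25 nM compound; untreated control wells. Imaged at 0 h and at 18 h (RPMI7951) or 22 h (A375); wound channel area measured and percent closure calculated. Dunnett's test versus control.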

A-375 [26] = assay: Antimigratory activity in human A375 cells after 22 hrs by wound healing assay; assay type: functional, cell-based; in short: as §7
Tubulin (Sus scrofa) = assay: Inhibition of tubulin (porcine brain) polymerization measured every min for 50 mins
PC3-TxR [27] = assay: Antitumor activity against human PC3-TxR cells xenografted in nude mouse assessed as decrease in tumor volume at 15 mg/kg, ip administered every other day for 3 weeks; assay type: functional, organism-based
In short: (§8)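 Paclitaxel-resistant PC-3/TxR, kept drug-free at least 1 week beforehand, implanted subcutaneously (2.5 × 10^6 cells with Matrigel) in nude mice. Randomized at ~100 mm3 (n = 7). Dosing ip every other day in 2:1 PEG300/PBS. Volume by caliper (a × b2 × 0.5) three times weekly, tumors weighed at end. One-way ANOVA with Dunnett's test versus vehicle.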

PC3-TxR [28] = assay: Antitumor activity against human PC3-TxR cells xenografted in nude mouse assessed as decrease in tumor weight at 15 mg/kg, ip administered every other day for 3 weeks; assay type: functional, organism-based; in short: as §8
Mus musculus = assay: Toxicity in nude mouse xenografted with human PC3-TxR cells assessed as decrease in body weight at 15 mg/kg, ip administered every other day for 2 weeks; assay type: organism-based; conditions: in vivo, 336 h
PC-3 [29] = assay: Antitumor activity against human PC3 cells xenografted in nude mouse assessed as decrease in tumor volume at 15 mg/kg, ip administered every other day for 3 weeks; assay type: functional, organism-based
In short: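 PC-3 cells (2.5 × 10^6) with Matrigel injected subcutaneously in dorsal flank of nude mice. At ~100 mm3, randomized (n = 8). Dosing ip every other day in 2:1 PEG300/PBS; vehicle PEG300/PBS 1:1. Caliper volume a × b2 × 0.5 three times weekly.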

COc1ccc2c(n1)CCCN2c1nc(Cl)nc2ncccc12
IC50 (A-375 [1]): > 1000 nM
IC50 (M14): > 1000 nM
IC50 (RPMI-7951 [2]): > 1000 nM

COc1ccc2c(c1)CCCN2c1nc(Cl)nc2ncccc12
IC50 (A-375 [1]): 5.6 nM
IC50 (M14): 5.5 nM
IC50 (RPMI-7951 [2]): 8.2 nM
t1/2 (Liver): 1.4 h
inhibition (Homo sapiens [3]): Active
inhibition (Homo sapiens [4]): Active
inhibition (Homo sapiens [5]): Active
Activity (A-375 [6]): 36.4%
Activity (RPMI-7951 [7]): 46.4%
Activity (A-375 [8]): 16.9%
Activity (RPMI-7951 [9]): 25.5%
MTD at 120 h [10]: 50 mg/kg
inhibition in vivo at 15 mg/kg (A-375 [11]): 57.1%
inhibition in vivo at 30 mg/kg (A-375 [12]): 72.3%
Activity (A-375 [13]): Active
Activity (A-375 [14]): Active
Activity (A-375 [15]): Active
Activity (A-375 [16]): Active
Activity (A-375 [17]): Active
Activity (A-375 [18]): Active
IC50 (PC-3 [19]): 12.7 nM
IC50 [20]: 8.7 nM
Ratio IC50 [21]: 0.7
IC50 (DU-145): 18.3 nM
IC50 [22]: 19.9 nM
Ratio IC50 [23]: 1.1
inhibition in vivo at 30 mg/kg [24]: 55.6%
Activity (RPMI-7951 [25]): Dose-dependent effect
Activity (A-375 [26]): Dose-dependent effect
inhibition (Tubulin (Sus scrofa)): Dose-dependent effect

COc1ccc2c(c1)C(=O)CCN2c1nc(Cl)nc2ncccc12
IC50 (A-375 [1]): > 1000 nM
IC50 (M14): > 1000 nM
IC50 (RPMI-7951 [2]): > 1000 nM

CC(=O)O[C@H]1C(=O)[C@@]2(C)[C@H]([C@H](OC(=O)c3ccccc3)[C@]3(O)C[C@H](OC(=O)[C@H](O)[C@@H](NC(=O)c4ccccc4)c4ccccc4)C(C)=C1C3(C)C)[C@]1(OC(C)=O)CO[C@@H]1C[C@@H]2O [PACLITAXEL]
inhibition in vivo at 15 mg/kg (A-375 [11]): 76.5%
Activity (A-375 [15]): Active
IC50 (PC-3 [19]): 3.7 nM
IC50 [20]: 111 nM
IC50 [22]: > 1000 nM
Activity (PC3-TxR [27]): inactive
Activity (PC3-TxR [28]): inactive
Activity (Mus musculus): Toxic
Activity (PC-3 [29]): Active

COc1ccc(N(C)c2nc(Cl)nc3ncccc23)cc1OC
IC50 (A-375 [1]): 39 nM
IC50 (M14): 39.5 nM
IC50 (RPMI-7951 [2]): 47.5 nM

COc1ccc2c(c1)CCCN2c1nc(Cl)nc2c1cnn2C
IC50 (A-375 [1]): > 1000 nM
IC50 (M14): > 1000 nM
IC50 (RPMI-7951 [2]): > 1000 nM

COc1ccc2c(c1)C(O)CCN2c1nc(Cl)nc2ncccc12 (stereo not given)
IC50 (A-375 [1]): 36.1 nM
IC50 (M14): 52.6 nM
IC50 (RPMI-7951 [2]): 41.9 nM

CN(c1ccc2c(c1)OCO2)c1nc(Cl)nc2ncccc12
IC50 (A-375 [1]): 162 nM
IC50 (M14): 164 nM
IC50 (RPMI-7951 [2]): 179 nM

COc1ccc2c(c1)OCCN2c1nc(Cl)nc2ncccc12
IC50 (A-375 [1]): 223 nM
IC50 (M14): 269 nM
IC50 (RPMI-7951 [2]): 404 nM
